# Compound activity: PubChem BioAssay, several laboratories
# Sampled rows, rich in hits. Any-hit rate of the full collection: about 4.9%.
# APP 5'UTR act – APP 5'UTR luciferase reporter activation | 1% of 190,000 active | SH-SY5Y APP 5'UTR luciferase reporter, luminescence; zero percent = DMSO vehicle wells | AID 1276 | activation, % at 2 µM;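 active means activation above a set limit, based on mean plus 3 SD of controls, cut at about 140% in these data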
# STAT3 inh – STAT3 signaling inhibition | 0.89% of 190,000 active | U3A cells, IL-6 STAT3-luciferase reporter, luminescence; host cell line lacks STAT1 | inhibition, % at 5.5 µM;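 active means inhibition above the mean inhibition across all screened compounds plus 3 SD, cut at about 44% in these data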;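 further: 0% = DMSO only wells and 100% = 100 µM nifuroxazide control wells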
# STAT3 activator – activators of IL-6 induced STAT3 signaling; U3A cells, IL-6 STAT3-luciferase reporter, luminescence; 100% = signal with IL-6 EC80 alone; activation (% of control), % at 5.6 µM; 0.91% of 190,000 active; AID 871;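 active means activation above the screen-wide mean of compound activation plus 3 SD, cut at about 130% in these data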;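 further: 0% = background luminescence of wells with medium and substrate only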
#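 System – human U3A cells carrying STAT3-luciferase construct · Probe or stimulus – Interleukin-6, 33 ng/mL · Schedule – compound 1 h, then IL-6 6 h at 37 °C · Signal – luminescence from STAT3-driven luciferase reporter · Evaluation – percent of IL-6-only median luminescence · Benchmarks – IL-6-only high control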
# STAT1 inh – inhibitors of IFN-gamma induced STAT1 signaling | inhibition, % at 5.5 µM | AID 920 | 0.35% of 200,000 active | NIH 3T3 STAT1-luciferase reporter, luminescence;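 active means inhibition above a set limit, the mean inhibition across all tested compounds plus 3 SD, cut at about 34% in these data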;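 further: 0% = IFN-gamma with DMSO and 100% = IFN-gamma with 300 µM nifuroxazide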
# NF-kB expr up – raises NF-kB expression in human neuronal cells | fold change at 12.5 µM | 1.6% of 190,000 active | NF-kB reporter expression; hits give high values; in the data active means fold change above about 3.3
# STAT1 act – increases IFN-gamma driven STAT1 reporter signal; NIH 3T3 STAT1-luciferase reporter, luminescence; 100% = IFN-gamma alone, no compound; activation (% of control), % at 5.5 µM; 2.6% of 200,000 active;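 active means activation above the screen-wide mean activation plus 3 SD, cut at about 130% in these data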;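 further: raw ratio to IFN-gamma control signal so 100% means no change and 0% no light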
# * hit, by the source's call; . = not tested or not shown.
SMILES,APP 5'UTR act,STAT3 inh,STAT3 activator,STAT1 inh,NF-kB expr up,STAT1 act
CS(=O)(=O)c1ccc(S(=O)CC(=O)Oc2ccc(Cl)cc2)c([N+](=O)[O-])c1 (configuration not stated),-35,-38,135*,3,1.1,96
N#C/C(=C\c1ccc(N2CCCCC2)o1)C(N)=O,30,12,92,-19,1.3,117
Cc1[nH]c(=O)c(C(=O)/C=C/c2ccccc2F)c2c1CCCC2,-7,3,104,25,1.5,77
O=C(Nc1cccc(S(=O)(=O)N2CCCCCC2)c1)c1ccc2ccccc2n1,20,-14,108,-1,1.1,100
Cc1nc(NC2=NCN(CCc3ccccc3)CN2)nc2c(C)cccc12,54,-67,158*,-2,.,102
Cc1ccccc1-n1c(C)nnc1SCc1nc2ccccc2s1,141*,-44,142*,-35,1.5,132*
N=c1c2c(n(Cc3ccc(F)cc3)c3c1CCC3)CCC2,-4,35,76,14,0.56,87
CC1CCCN(c2ccc3nc4ccccc4c(=O)n3n2)C1 (configuration not stated),175*,76*,38,51*,2.1,51
Cc1c(C#N)c(O)n(C)c(=O)c1N=Nc1ccc(S(N)(=O)=O)cc1,-1,1,111,-46,1.1,141*
CC1CN(C(=O)c2ccc(COc3ccc(C(C)C)cc3)o2)CC(C)O1 (configuration not stated),22,-28,133*,-33,1.8,129*
O=C(/C=C/c1ccc(F)cc1)NCCC1=CCCCC1,24,-1,106,-19,2.3,117
CCCn1c(/C=C/c2ccccc2)nc2ccccc21,123,-9,112,-50,5.6*,144*
Clc1ccc(/C=N/Nc2ccccn2)cc1,31,25,83,-35,2.5,135*
C/C(=N\Nc1cccc2cccnc12)c1ccc(N)cc1,198*,9,101,-14,2.3,111
O=C(NC(=S)N1CCCc2ccccc21)c1ccc(Br)cc1,4,-46,133*,2,0.93,98
CC(C)(C)C1CCc2onc(C(=O)NC3CCCC3)c2C1 (configuration not stated),-1,18,88,-2,1,101
COc1cccc2cc(-c3nc(-c4cccs4)cs3)c(=O)oc12,105,-5,105,-37,1.3,133*
CC(=O)Nc1ccc2c(c1)ncn2-c1ccc(C)cc1,225*,5,97,-48,5.1*,146*
Cc1ccc(C(=O)Nc2nc(=O)n(C(=O)c3ccccc3Cl)s2)cc1,25,-19,122,-44,1.2,141*
Cc1cccc2nc(=S)n(C(=O)c3ccco3)n12,146*,-32,134*,-106,12*,197*
COC(=O)c1sc2nc(C)nc(SCC(=O)N3CCC(C(=O)O)CC3)c2c1C,2,0,101,-11,1,111
O=C(Nc1ccc(Cl)cc1)N(C1=NCCC1)c1ccc(OC(F)F)cc1,21,8,96,-2,1.6,102
Cc1ccnc(NC(=O)/C=C/c2ccccc2[N+](=O)[O-])c1,142*,38,71,-1,7.7*,100
CCc1nc(-c2ccc(C)nc2OC)no1,-17,0,100,1,0.95,103
COc1ccc(C(=O)NN(C)c2nc(-c3ccccc3)nnc2C(F)(F)F)cc1,-11,10,98,4,1.2,97
SMILES,APP 5'UTR act,STAT3 inh,STAT3 activator,STAT1 inh,NF-kB expr up,STAT1 act
O=C(CCc1nnc(CCCCc2ccccc2)o1)N(CCO)Cc1ccccc1,-4,2,110,-3,1.1,102
O=c1[nH]c(CSc2nc3ccccc3[nH]2)nc2c1cnn2-c1ccccc1,-1,14,87,-4,0.65,104
Cc1ccccc1-c1cnn(-c2cccc([N+](=O)[O-])c2)c1N,8,15,89,-8,1.2,107
O=C(NCCCO)c1nc2ccccc2s1,-5,-5,108,-9,1,108
Brc1ccc(/C=N/Nc2ccccn2)cc1,58,22,85,-38,3,138*
Cc1c(Cl)cccc1NC(=O)c1cc(-c2ccccc2O)n[nH]1,70,10,92,-7,1.6,106
COc1ccc(Nc2nc3ccc(OC)cc3s2)cc1,39,11,95,-32,2.5,130*
CC1=NOC(=O)/C1=C\c1ccc(-c2ccc(Cl)c(C(=O)O)c2)o1,-1,-2,104,0,1.1,101
O=C(Nc1ccc2c(c1)OCO2)c1cnn2cccnc12,101,11,94,-33,3.2,130*
CCOC(=O)c1[nH]c2ccccc2c1NC(=O)c1ccc(S(=O)(=O)N(C)C)cc1,0,-15,112,1,1.4,99
